Experimental data from ChEMBL document CHEMBL4811269, “Design, synthesis and antibacterial evaluation of novel C-11, C-9 or C-2'-substituted 3-O-descladinosyl-3-ketoclarithromycin derivatives” (Bioorg Med Chem Lett, 2021).
≈ marks a conversion by molar mass, not a printed value.

Key:
Streptococcus pneumoniae [1] = assay: Antibacterial activity against erythromycin-resistant Streptococcus pneumoniae B1 by broth microdilution method; type: functional
Method in brief: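 MIC by standard NCCLS broth microdilution, reported in µg/mL. The strain expresses the ermB gene. Clarithromycin and azithromycin were run alongside as references.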

Pseudomonas aeruginosa = assay: Antibacterial activity against penicillin-susceptible Pseudomonas aeruginosa ATCC 27853 by broth microdilution method; type: functional
Method in brief: (§1)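 MIC determined by standard broth microdilution per NCCLS recommendations, read as minimal inhibitory concentration in µg/mL. Standard ATCC strains tested alongside the other panel strains, with clarithromycin and azithromycin as reference agents.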

Bacillus subtilis = assay: Antibacterial activity against penicillin-susceptible Bacillus subtilis ATCC9372 by broth microdilution method; type: functional; method in brief: as §1
Streptococcus pyogenes = assay: Antibacterial activity against erythromycin-resistant Streptococcus pyogenes R1 by broth microdilution method; type: functional
Method in brief: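 MIC by standard NCCLS broth microdilution, reported in µg/mL. The strain is a clinically isolated erythromycin-resistant strain. Clarithromycin and azithromycin were run alongside as references.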

Staphylococcus aureus [2] = assay: Antibacterial activity against penicillin-resistant Staphylococcus aureus ATCC 31007 by broth microdilution method; type: functional
Method in brief: (§2)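 MIC by standard NCCLS broth microdilution against resistant S. aureus strains, reported in µg/mL. Clarithromycin and azithromycin were run alongside as references.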

Staphylococcus aureus [3] = assay: Antibacterial activity against erythromycin-susceptible Staphylococcus aureus ATCC 25923 by broth microdilution method; type: functional; method in brief: as §1
Streptococcus pneumoniae [4] = assay: Antibacterial activity against erythromycin-resistant Streptococcus pneumoniae AB11 by broth microdilution method; type: functional
Method in brief: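 MIC by standard NCCLS broth microdilution, reported in µg/mL. The strain expresses the ermB and mefA genes. Clarithromycin and azithromycin were run alongside as references.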

[5] = Chemical stability of the compound in pH 7.4 phosphate solution after 24 hrs by HPLC analysis; type: physicochemical; conditions: buffer, pH 7.4, 24 h
Method in brief: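 Compound held in phosphate solution (pH = 7.4) at 25 °C and monitored by HPLC over 24 h. Stability judged from change in peak area.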

Staphylococcus aureus [6] = assay: Antibacterial activity against methicillin-resistant Staphylococcus aureus ATCC 43300 by broth microdilution method; type: functional; method in brief: as §2

CO[C@]1(C)C[C@@H](C)[C@H](OC(=O)c2cccc(C(F)(F)F)c2)[C@H](C)CN(C)CCOC(=O)[C@H](C)C(=O)[C@H](C)[C@H]1O[C@@H]1O[C@H](C)C[C@H](N(C)C)[C@H]1OC(=O)c1cccc(C(F)(F)F)c1
MIC (Streptococcus pneumoniae [1]): > 256 µg/mL
MIC (Pseudomonas aeruginosa): > 128 µg/mL
MIC (Bacillus subtilis): > 128 µg/mL
MIC (Streptococcus pyogenes): > 256 µg/mL
MIC (Staphylococcus aureus [2]): > 256 µg/mL
MIC (Staphylococcus aureus [3]): 128 µg/mL (≈ 144 µM)
MIC (Streptococcus pneumoniae [4]): > 256 µg/mL
Stabilty [5]: Stable
MIC (Staphylococcus aureus [6]): > 256 µg/mL

CO[C@]1(C)C[C@@H](C)[C@H](OC(=O)c2ccccc2)[C@H](C)CN(C)CCOC(=O)[C@H](C)C(=O)[C@H](C)[C@H]1O[C@@H]1O[C@H](C)C[C@H](N(C)C)[C@H]1OC(=O)c1ccccc1
MIC (Streptococcus pneumoniae [1]): > 256 µg/mL
MIC (Pseudomonas aeruginosa): > 128 µg/mL
MIC (Bacillus subtilis): > 128 µg/mL
MIC (Streptococcus pyogenes): > 256 µg/mL
MIC (Staphylococcus aureus [2]): > 256 µg/mL
MIC (Staphylococcus aureus [3]): 128 µg/mL (≈ 170 µM)
MIC (Streptococcus pneumoniae [4]): > 256 µg/mL
Stabilty [5]: Stable
MIC (Staphylococcus aureus [6]): > 256 µg/mL
